Measured values as given in ChEMBL document CHEMBL2417481, “Regioselective synthesis of 6-substituted-2-amino-5-bromo-4(3H)-pyrimidinones and evaluation of their antiviral activity” (Eur J Med Chem, 2013).

The compounds below were run on Vaccinia virus (assay: Antiviral activity against Vaccinia virus Lederle infected in human HEL cells assessed as reduction in virus-induced cytopathogenicity). Conditions: Orthopoxvirus vaccinia.
Format: functional, organism-based
Method in brief: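 Confluent cell monolayers (Vero, HeLa, HEL or MDCK, as named in each line) were infected with 100 CCID50 of virus while exposed to a range of compound concentrations. Cytopathicity was scored once it was complete in untreated infected controls.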
For Nc1nc(CC(O)c2ccc(Cl)cc2)c(Br)c(=O)[nH]1 (stereo not given), the EC50 was > 100 µM. With Nc1nc2c(ncn2COCCO)c(=O)[nH]1 [ACYCLOVIR] the EC50 was > 250 µM. With CCCCCc1nc(N)[nH]c(=O)c1Br the EC50 was > 100 µM. COc1ccc(/C=C/c2nc(N)[nH]c(=O)c2Br)cc1OC was tested, and the EC50 was > 100 µM. With Cc1cc(C)c(/C=C/c2nc(N)[nH]c(=O)c2Br)c(C)c1 the EC50 was > 20 µM. With CC(C)(O)Cc1nc(N)[nH]c(=O)c1Br the EC50 was > 100 µM. For CCCc1nc(N)[nH]c(=O)c1Br, the EC50 was > 100 µM. For Nc1nc(CC(O)c2ccccc2C(F)(F)F)c(Br)c(=O)[nH]1 (stereo not given), the EC50 was > 100 µM. In the case of Nc1nc(CCc2ccccc2)c(Br)c(=O)[nH]1, the EC50 is reported as > 100 µM. In the case of CCCCc1nc(N)[nH]c(=O)c1Br, the EC50 is reported as > 100 µM.
